Assay outcomes deposited in PubChem BioAssay by several laboratories.
MT stabilizer = microtubule stabilizers in HeLa cells, primary screen, imaging, high-content imaging. HeLa tubulin immunostaining HCS, 24 h; share of cells brighter than vehicle mean+2SD. % tubulin-high responders, % at 10 µM. 0.83% of 200,000 active. AID 2205, 2009;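 active = plate Z-score above 3 for both tubulin-high and condensed-nucleus cell shares, with cell loss under 80%, at 10 µM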;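 note: anti alpha tubulin signal scored within the nucleus-defined area of each cell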
b-catenin transl = modulators of beta-catenin nuclear translocation, primary screen, imaging, HeLa cells, immunofluorescence, high-content; nuclear translocation activity, % at 5 µM; 0.3% of 190,000 active; AID 1665, 2009;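 active = nuclear translocation activity above 50% at 5 µM, with a well cell count of 50 or more; inconclusive = wells under 50 cells across six images, flagged as toxic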;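 note: per-cell ratio of nuclear to cytoplasmic median beta-catenin stain intensity; plate controls were DMSO negative control for no effect and GSK-3 inhibitor IX positive control for full effect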
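System: HeLa cells, endogenous beta-catenin; compound dosing: 5 µM primary single dose, 0.1% DMSO, 0.02–20 µM confirmation series; incubation: 24 h compound exposure at 37°C, 5% CO2; signal: beta-catenin immunofluorescence imaging with DAPI; evaluation: % activation, nuclear-to-cytoplasmic median beta-catenin signal ratio per cell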
Autophagy HCS = autophagy modulators in MEF cells, primary screen, imaging, high-content, MEF GFP-LC3 | MEF GFP-LC3 puncta imaging; test concentration mostly 10 µM | calls only at 10 µM (by protocol) | 0.98% of 190,000 active | AID 463193, 2010;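 active = percentage of spot-positive cells more than 3 SD above its plate mean, without a fluorescence outlier flag or 80% toxicity; inconclusive = no clear call, values can overlap the other calls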;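 note: spot-positive cell cutoff set from DMSO-treated cells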
Ins promoter up = insulin promoter activators in MIN6 cells, imaging, high-content screening, mouse beta cells; MIN6 insulin promoter-GFP reporter; active compounds read high; z-score at 5 µM; 0.3% of 190,000 active; AID 1625, 2009;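 active = z-score above 3 at 5 µM with at least 500 cells counted in the well; inconclusive = wells under 500 cells, flagged as cytotoxic or low count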
Wee1 stabilizer = Wee1 degradation inhibitors, primary screen, cell-based, HeLa, Wee1K328M-luciferase, luminescence; HeLa Luc-Wee1K328M stability; 100% = proteasome inhibitor MG132 effect; 1.2% of 220,000 active; Wee1-like protein kinase (Homo sapiens), P30291; reporter increase, % at 5 µM;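 active = activation above the mean of all tested compounds plus 3 SD, set per screening run, cut at about 8.8% in these data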;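 note: cells exposed to compound for 20 h before luminescence read; 0% = DMSO alone and 100% = MG132 at 30 µM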
Target sequence (P30291 whole entry K328M): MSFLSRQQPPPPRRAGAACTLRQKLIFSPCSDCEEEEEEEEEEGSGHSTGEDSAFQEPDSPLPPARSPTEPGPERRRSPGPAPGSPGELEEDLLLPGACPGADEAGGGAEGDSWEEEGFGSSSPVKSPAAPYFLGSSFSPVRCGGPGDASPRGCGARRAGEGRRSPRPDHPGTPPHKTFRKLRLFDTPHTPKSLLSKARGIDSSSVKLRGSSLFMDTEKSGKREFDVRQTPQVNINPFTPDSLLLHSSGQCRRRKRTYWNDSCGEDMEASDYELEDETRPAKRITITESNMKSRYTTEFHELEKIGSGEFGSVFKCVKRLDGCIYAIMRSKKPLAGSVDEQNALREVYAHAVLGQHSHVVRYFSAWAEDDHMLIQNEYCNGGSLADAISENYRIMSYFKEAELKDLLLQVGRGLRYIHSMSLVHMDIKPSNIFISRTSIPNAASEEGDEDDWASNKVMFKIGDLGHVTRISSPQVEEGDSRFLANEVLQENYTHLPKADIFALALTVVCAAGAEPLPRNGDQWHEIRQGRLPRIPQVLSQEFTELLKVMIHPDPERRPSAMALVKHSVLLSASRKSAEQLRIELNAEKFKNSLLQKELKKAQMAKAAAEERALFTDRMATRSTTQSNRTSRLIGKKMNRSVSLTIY
Starred values were filed as active, the others as inactive; i = inactive; ? = inconclusive; . = not tested or not shown; + = active, no number. The list is not random: actives were taken first. Their share in the collection is about 2.9%.

SMILES	MT stabilizer	b-catenin transl	Autophagy HCS	Ins promoter up	Wee1 stabilizer
COc1cc(C2Nc3ccc4ncccc4c3C3=C2C(=O)CCC3)cc(OC)c1OC (stereo not given)	6	2	i	0.2	0
Cc1nc(SCC(=O)Nc2nc3ccccc3s2)c(C#N)c(C)c1C	3	-2	i	-0.28	-5
COCCNC(=O)c1ccc2c(c1)nc(C)n2-c1cc(OC)c(OC)c(OC)c1	1	-2	i	-0.54	-2
CCOC(=O)c1oc2ccc(S(=O)(=O)n3nc(-c4ccc(Cl)cc4)cc3N)cc2c1C	17*	-2	i	-0.11	2
CCOc1ccc(Oc2ccc(-c3nnc(-c4ccccc4)o3)cc2[N+](=O)[O-])cc1	3	0	+	-0.68	-1
CSCCCNC(=S)Nc1cccc(S(=O)(=O)NC2=NCCC2)c1	4	-1	+	0.08	-2
CN(C)CCN(C(=O)c1ccc(N2C(=O)CCC2=O)cc1)c1nc2cc3c(cc2s1)OCCO3	1	0	i	0.64	-1
COc1cccc(C2=CC(c3ccc(OC)c(OC)c3OC)n3nnnc3N2)c1 (stereo not given)	3	1	i	2.4	2
O=C(OC(C(=O)NCc1ccco1)c1ccc(Cl)cc1)c1cccs1 (stereo not given)	.	0	.	-0.94	0
Cc1ccc(C)c(-n2c3nc(=O)[nH]c(=O)c-3cc3cc([N+](=O)[O-])ccc32)c1	7	93*	i	.	6
O=C(Nc1ccc(N2CCN(Cc3ccccc3Cl)CC2)cc1)c1cccnc1	4	0	i	.	2
Cc1ccc(C(C#N)c2ccc3c(C(F)(F)F)cc(C(F)(F)F)nc3n2)cc1 (stereo not given)	6	1	+	0.87	8
COc1ccc(/C=C/C(=O)NC(=S)NNC(=O)c2ccco2)cc1	33*	-2	i	0.04	0
O=c1c2c3c(sc2nc(NCCO)n1CCc1ccccc1)CCCCC3	19*	32	i	-0.66	4
COc1ccccc1-c1nnc(NC(=O)c2ccc3c(c2)OCO3)s1	18	-4	+	0.14	1
COc1ccc(N2CCN(C(=O)c3ccc(SC)cc3OC)CC2)cc1	2	0	i	0.69	5
COc1ccc(-c2csc(NC(=S)NC(=O)/C=C/c3ccco3)n2)cc1Br	.	-2	.	0.09	4
Cc1cccc(C)c1N/C=C/c1onc(C)c1[N+](=O)[O-]	1	-2	i	0.5	3
O=C(N/N=C/c1ccc(O)cc1)Nc1cccc2nsnc12	11*	4	i	-0.01	-4
COc1ccc(NC(=O)c2sc3nc(-c4cccnc4)ccc3c2N)cc1	.	0	.	6*	-1
COc1cc2nc(SCc3c(C)noc3C)n(CCC3=CCCCC3)c(=O)c2cc1OC	38*	-1	+	2.2	0
CCOc1ccc2nc(N3C(=O)/C(=C/c4ccc(Cl)cc4)NC3=S)sc2c1	9	-7	+	0.76	0
N#Cc1c(-c2ccc(F)cc2)ccnc1N1CCOCC1	3	-4	i	0.4	0
CCc1cc(=O)oc2c(C)c(OS(C)(=O)=O)ccc12	9	.	i	.	2
C=CCn1c(SCc2ccccc2C#N)nnc1-c1cc(Br)ccc1O	2	-2	i	0.03	10*
SMILES	MT stabilizer	b-catenin transl	Autophagy HCS	Ins promoter up	Wee1 stabilizer
CCOC(=O)/C(C#N)=C/C1=C(N2CCOCC2)CC(C)(C)OC1	.	-1	.	-0.32	-3
Cc1onc(-c2c(Cl)cccc2Cl)c1C(=O)N1CCN(c2ccccc2)CC1	21*	0	i	-0.79	-1
Cc1cccc(NC(=O)Nc2cccc(C#N)c2)n1	5	1	i	-0.44	-2
CN1CCC(=C2c3ccccc3C=Cc3ccccc32)CC1	3	.	i	.	9.7*
CC1CC(C)CN(C(=O)CNS(=O)(=O)c2ccc(Br)s2)C1 (stereo not given)	3	0	i	-0.11	-1
CC(=O)c1c(C)[nH]c(C(=O)NCc2cccs2)c1C	3	.	i	0.3	1
CC1=C(C(=O)Nc2ccccc2)C(c2sccc2C)n2nnnc2N1 (stereo not given)	1	.	i	0.95	-1
O=C(CSc1ncn[nH]1)NCc1ccccc1	3	-2	i	5.4*	4
CCCn1cc(CN2CCC(N3CCC(C(=O)N4CCOCC4)CC3)CC2)c(C)n1	.	1	.	-0.39	2
CC(OC(=O)CNC(=O)C12CC3CC(CC(C3)C1)C2)C(=O)Nc1ncc(Cl)cc1Cl (stereo not given)	4	-8	i	1.1	-1
CC(C)NC(=O)c1sc2nc(-c3cccs3)cc(-c3cccs3)c2c1N	2	-3	+	0.46	0
COC(=O)c1c(NC(=O)COC(=O)[C@@H](NS(=O)(=O)c2cccc(Cl)c2)C(C)C)sc2c1CCC2	2	-6	+	-0.78	-1
CCOC(=O)C1=C(O)C(=O)N(C2CCCCC2)C1	.	0	.	0.24	0
CC1(C)CC(=O)C=C(NCc2ccco2)C1	3	-1	i	0.31	0
O=C(CCc1nc2ccccc2c(=O)[nH]1)NCc1ccco1	6	-4	+	1	2
COc1cccc(C(=O)Nc2sc3c(c2C#N)CCN(C(C)=O)C3)c1	28*	53*	i	0.02	5
CC(=O)c1ccc(NC(=O)c2cnsn2)cc1	2	0	i	-0.18	9
COc1cc(/C=C2/CC/C(=C/c3ccc(O)c(OC)c3)C2=O)ccc1O	.	45	.	1.2	10*
CCOC(=O)N1CCC(N(CCCOC)C(=O)Nc2cccc(OC)c2)CC1	3	1	i	-0.8	3
CC1C/C(=C/c2ccncc2)C(=O)/C(=C/c2ccncc2)C1 (stereo not given)	37*	.	i	?	7
Cc1cccc(Oc2coc3cc(OC(=O)c4cccs4)ccc3c2=O)c1	2	.	i	.	11*
Cc1cc(C(=O)N/N=C/c2ccc(-c3cccc(Br)c3)o2)n[nH]1	.	1	.	-0.58	10*
CC1=C(C(=O)Nc2ccccn2)C(c2ccc(Br)cc2)NC(=S)N1 (stereo not given)	7	.	i	-0.28	0
CN1CCc2c(sc(/N=C/c3cc(Cl)ccc3O)c2C#N)C1	.	0	.	0.33	5
O=C(c1ccc2c(c1)OCO2)N1CCCC1	2	-2	i	8.9*	-2
CCOc1ccc(C2=Nn3c(nnc3-c3ccc(OC)cc3)SC2)cc1	40*	106*	i	0.6	7
CN=C1c2cc3cc(OC)ccc3n2CCN1Cc1ccccc1	40*	.	+	-0.98	2
CCn1nnc2sc3c(c2c1=O)CCC(C)C3 (stereo not given)	8	4	i	3.6*	2
O=C(COC(=O)Cn1cnc2ccccc21)Nc1cc(S(=O)(=O)N2CCOCC2)ccc1Cl	.	1	.	-0.5	0
COCCNC(=O)C(c1ccc(F)cc1)N(C(=O)CCC(=O)Nc1nccs1)c1ccc(C)cc1 (stereo not given)	3	0	i	0.06	2
